Source: PubChem BioAssay (several laboratories)
D1 allo mod: allosteric modulators of human D1 dopamine receptor. P21728. HEK293 D1, CRE-luciferase, dopamine EC30 potentiation; actives deviate in either direction. B-score at 10 µM. actives 5.9% (n = 58,000). AID 641;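 active = luminescence count or its row- and column-corrected plate score outside the 99.7% band of the plate's sample wells, on either side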
Target sequence (P21728 whole entry, looked up): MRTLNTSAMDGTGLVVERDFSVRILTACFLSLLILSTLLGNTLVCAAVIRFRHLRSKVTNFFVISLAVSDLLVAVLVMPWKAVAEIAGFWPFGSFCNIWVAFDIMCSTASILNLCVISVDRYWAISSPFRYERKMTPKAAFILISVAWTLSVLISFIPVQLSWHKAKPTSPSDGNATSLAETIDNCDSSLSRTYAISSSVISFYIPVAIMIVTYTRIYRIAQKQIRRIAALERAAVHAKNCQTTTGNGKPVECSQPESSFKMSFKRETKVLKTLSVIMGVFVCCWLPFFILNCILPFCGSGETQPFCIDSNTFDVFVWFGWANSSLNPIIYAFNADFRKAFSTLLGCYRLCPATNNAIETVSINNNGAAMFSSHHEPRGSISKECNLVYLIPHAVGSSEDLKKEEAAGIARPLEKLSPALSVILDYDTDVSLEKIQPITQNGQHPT
S1P1 ag-PAM: activates or potentiates agonism at human S1P1 receptor; actives 0.57% (n = 56,000); S1P1 CRE-bla cells, forskolin, beta-lactamase FRET, potentiator mode; S1P1 agonist co-added at EC20, 2 nM; 100% = saturating reference agonist, 0% = basal; activation, % at 9.5 µM; P21453; AID 449;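 active = activation above a cutoff set at the mean activation of all tested compounds plus 3 SD, cut at about 54% in these data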;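 also: forskolin at 4 µM as EC80 and the EC20 agonist is SEW2871; 100% = SEW2871 at its EC100 plus forskolin at EC80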
M1 antag: M1 muscarinic receptor (rat) antagonism; B-score at 10 µM; actives 3.4% (n = 64,000); P08482; CHO-M1 cells, Fluo-4 calcium, ACh EC80 antagonist mode; hits give low values;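 active = calcium fluorescence response, raw or row-and-column corrected B-score, differing from the plate sample mean either way at a set confidence level, mostly lower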
M1 agonist: activates the M1 muscarinic receptor. CHO-M1 cells, Fluo-4 calcium fluorescence, agonist mode; hits give high values. B-score at 10 µM. actives 3% (n = 64,000). AID 626;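 active = fluorescence rise, raw or as B-score row- and column-corrected plate score, outside the 99.7% band of its plate's samples, either direction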
S1P3 ag: activates the human S1P3 receptor; AID 373; S1P3 NFAT-BLA reporter cells, agonism, FRET ratio; relative to 1 µM S1P, basal subtracted; activation, % at 4.5 µM; actives 0.1% (n = 60,000);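 active = activation above the screen-wide mean plus 3 SD, cut at about 4.5% in these data, passing the limit was not always enough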
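Benchmarks: high control 1 µM S1P / System: stable CHO line with human S1P3, Gα16, NFAT-BLA reporter / Dosing: single compound concentration, 4.5 µM final / Timing: 4 h compound at 37 °C, 2 h substrate at RT / Measured by: FRET β-lactamase substrate fluorescence, excitation 405 nm, 460/535 nm emission ratio, background-subtracted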
* = called active by the depositor. The list is not random: actives were taken first. Their share in the collection is about 11%.

Screening Cc1cc(NC(=O)CCC(=O)N(CCc2ccccc2)C(C(=O)NC2CCCC2)c2ccco2)no1 (stereo not given) returned D1 allo mod 0.185, S1P1 ag-PAM 14.4, M1 antag 2.43*, M1 agonist 1.26 and S1P3 ag -1.0.
COc1cccc(-c2cn3nc4c(nc3n2)CCCC4)c1 was read as D1 allo mod -4.82*, S1P1 ag-PAM -6.1, M1 antag 0.391, M1 agonist 0.0745 and S1P3 ag -0.5.
CCCCCSc1nc2c(c(=O)[nH]c(=O)n2C)n1CC was read as D1 allo mod 8.99*, S1P1 ag-PAM -34.0, M1 antag 0.22, M1 agonist 0.299 and S1P3 ag -1.3.
`CCOC(=O)COc1ccc(C(=O)NC2CCCCC2)cc1` gave D1 allo mod -5.63*, M1 antag -0.56, M1 agonist -0.105 and S1P3 ag -1.1.
For COc1ccccc1-c1nc(-c2ccc(Br)cc2)no1 the results were S1P1 ag-PAM 78.4*, M1 antag -0.202, M1 agonist 0.954 and S1P3 ag -1.6.
`Cc1cc(C)n(-c2nc(NCC(C)O)c3c4c(sc3n2)CCCC4)n1` (stereo not given) gave D1 allo mod 0.902, S1P1 ag-PAM -84.6, M1 antag -0.673, M1 agonist 0.0135 and S1P3 ag 29.4*.
`OCCCc1nc2n(n1)C(c1cccs1)C=C(c1ccccc1)N2` (stereo not given) gave D1 allo mod 0.305, S1P1 ag-PAM -1.4, M1 antag -14.9*, M1 agonist 431* and S1P3 ag 1.7.
Screening CC12C=CC3(CN(Cc4ccccc4)C(=O)C3C1C(=O)NC1CC1)O2 (stereo not given) returned D1 allo mod 0.158, M1 antag 0.155 and M1 agonist -0.172.
For Cc1cc(OCC(=O)Nc2ccncc2)ccc1Br the results were D1 allo mod -3.29*, S1P1 ag-PAM -8.9, M1 antag -1.78, M1 agonist 5.44 and S1P3 ag -1.4.
For COc1ccc(C(=O)Cn2c(N3CCOCC3)nc3ccccc32)cc1OC the results were D1 allo mod -2.98*, S1P1 ag-PAM -3.1, M1 antag -0.669, M1 agonist 0.083 and S1P3 ag -0.9.
`O=C(CN1CCOCC1)Nc1ccc(Oc2ccc(NC(=O)CN3CCOCC3)cc2)cc1` gave D1 allo mod -0.813, S1P1 ag-PAM -11.3, M1 antag -0.238, M1 agonist 0.863 and S1P3 ag -1.0.
`C=CCn1c(SCC(=C)C)nc2c1c(=O)[nH]c(=O)n2C` gave D1 allo mod 6.61*, S1P1 ag-PAM -26.2, M1 antag 0.0881, M1 agonist -0.573 and S1P3 ag -0.7.
`Cc1ccccc1NC(=O)c1cc(S(=O)(=O)N2CCOCC2)ccc1F` gave D1 allo mod -0.0923, S1P1 ag-PAM -2.2, M1 antag 0.336, M1 agonist -0.325 and S1P3 ag 0.0.
Screening C=CCn1c(C)cc(C(=O)CSc2nnc(NCc3ccccc3)s2)c1C returned D1 allo mod 0.0351, S1P1 ag-PAM 24.5, M1 antag 1.88*, M1 agonist -0.0652 and S1P3 ag -0.8.
For COc1ccc2cc(C3(C)NC(=O)NC3=O)ccc2c1 (stereo not given) the results were D1 allo mod -0.791, S1P1 ag-PAM 9.2, M1 antag 2.36*, M1 agonist 0.373 and S1P3 ag -1.1.
`Cc1cc(NC(=O)C2C3C(=O)N(CCC(C)C)C(C(=O)NCc4ccccc4)C34C=CC2(C)O4)no1` (stereo not given) gave D1 allo mod -0.18, S1P1 ag-PAM 1.3, M1 antag 0.347, M1 agonist 0.435 and S1P3 ag -0.9.
CC(C)c1ccc2oc(-c3ccc(N)cc3)nc2c1 was read as D1 allo mod -5.97*, S1P1 ag-PAM 54.0*, M1 antag -0.0123, M1 agonist -0.239 and S1P3 ag -2.2.
`Nc1nc(Nc2ccccc2)nc2ccccc12` gave D1 allo mod -5.55*, S1P1 ag-PAM -11.4, M1 antag -0.806, M1 agonist 0.0835 and S1P3 ag 0.2.
For COc1ccc2nc(NC(=O)c3cccc(OCc4c(C)noc4C)c3)sc2c1 the results were D1 allo mod -3.44, S1P1 ag-PAM -7.0, M1 antag 0.413, M1 agonist 0.933 and S1P3 ag 0.0.
For O=C(Nc1ccc2ccccc2c1)c1cnccn1 the results were D1 allo mod -1.96*, S1P1 ag-PAM 26.9, M1 antag -0.53, M1 agonist 0.421 and S1P3 ag -0.7.
Screening O=c1[nH]c(N2CCN(c3ccccc3)CC2)nc2c1CCC2 returned D1 allo mod 0.652, S1P1 ag-PAM -2.9 and S1P3 ag -0.3.
For CCCN1C2CCCC1CC(NC(=O)c1ccc(F)cc1)C2 (stereo not given) the results were D1 allo mod -2.17*, S1P1 ag-PAM 4.9, M1 antag -0.596, M1 agonist 0.28 and S1P3 ag 0.7.
Screening Cc1ccc(S(=O)(=O)c2cc3c(=O)n4ccccc4nc3n(CC3CCCO3)c2=N)cc1C (stereo not given) returned D1 allo mod 10.1*, S1P1 ag-PAM -43.2, M1 antag -0.0551, M1 agonist 0.458 and S1P3 ag 0.1.
Screening CCC1Oc2ccc(C)cc2N(CC(=O)NCc2cccc(OC)c2)C1=O (stereo not given) returned D1 allo mod -1.12, S1P1 ag-PAM -4.4, M1 antag -0.229, M1 agonist 0.358 and S1P3 ag -0.8.
Screening CN1CCN(CC(=O)N(C)c2nc(-c3ccccc3)cs2)CC1 returned D1 allo mod -1.07, S1P1 ag-PAM -5.0, M1 antag -0.241, M1 agonist -0.625 and S1P3 ag -1.0.
CCN(CC)Cc1cc(C(C)=O)ccc1OCC(C)C was read as S1P1 ag-PAM 9.1, M1 antag -0.322, M1 agonist -0.379 and S1P3 ag 0.9.
CC1(C)Cc2c(c(N3CCOCC3)nc3sc(C#N)c(N)c23)CS1 was read as D1 allo mod 1.69, S1P1 ag-PAM -0.1, M1 antag 0.168, M1 agonist 0.243 and S1P3 ag -2.3.
Screening O=C(c1ccccc1)N1CCCCC(Sc2nnc3ccccn23)C1=O (stereo not given) returned D1 allo mod -0.365, S1P1 ag-PAM 8.8, M1 antag -0.588, M1 agonist -1.77 and S1P3 ag 0.4.
Cc1cc(C)n(CCOc2ccc(Cl)cc2Cl)n1 was read as D1 allo mod 0.456, S1P1 ag-PAM 15.7, M1 antag -0.0417, M1 agonist -0.455 and S1P3 ag -0.2.
`COc1cc(C)c(C(C)C)cc1S(=O)(=O)NCCCn1ccnc1` gave D1 allo mod 0.32, S1P1 ag-PAM 5.4, M1 antag -0.241, M1 agonist -0.0254 and S1P3 ag -0.9.
Cc1cc(-c2ccco2)n2c(nc3ccccc32)c1C#N was read as S1P1 ag-PAM -10.5, M1 antag 0.408, M1 agonist -0.00147 and S1P3 ag -0.6.
